A selection: hits, their analogues and other compounds. The true share with any hit is near 4.8%.
CSC inhib: cancer stem cell viability inhibitors, primary screen, luminescence | cancer stem cell-like cells viability | inhibition, % at 7.5 µM | 1.1% of 300,000 active; in the data active = inhibition above about 75%; tested in HMLE shEcad cells
WT yeast gro inh: growth inhibition of WT strain, primary screen, mitochondrial fusion inhibitor project, WT and mutant strains, chemical genetic. inhibition, % at 10 µM. 2.1% of 190,000 active. mitochondrial fusion phenotypic screen; in the data active = inhibition above about 58%; tested in S. cerevisiae
T cruzi inh: inhibitors of intracellular T. cruzi growth, primary screen, luminescence, NIH3T3 host cells; T. cruzi beta-gal in NIH3T3, 90 h; inhibition, % (no concentration beside the values); AID 1885, 2009; 1.4% of 300,000 active;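 active = mean inhibition across valid replicates above about 55%, limit read from the data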;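 also: signal also drops with host cell toxicity which is not excluded here; higher percent means less beta-gal luminescence so fewer parasites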
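System: mouse NIH/3T3 fibroblasts infected with β-gal-expressing T. cruzi Tulahuen C4 / Input: NIH/3T3 cells, 5,000 per well / Buffer or medium: Low-serum DMEM with 2% FBS / Probe or stimulus: 5000 reporter trypomastigotes per well / Schedule: ≥90 h infection period, 3 h prior cell attachment / Measured by: GalScreen luminescence, 60 min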
Efflux pump mplx: inhibitors of Candida efflux pumps in yeast, primary screen, S. cerevisiae, Nile Red, multiplex. 0.44% of 330,000 active. S. cerevisiae Candida pump triplex. AID 485275, 2010. inhibition, % at 10 µM;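 active = plate passing quality check with inhibition over a set limit, or well fluorescence over plate mean plus 4 SD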;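 also: Nile Red retained in pooled yeast measured as flow cytometry median fluorescence; higher means more Nile Red kept so more efflux inhibition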
Beta apoptosis: inhibitors of cytokine-induced beta cell apoptosis, primary screen, luminescence; INS-1E cytokine-induced death, ATP luminescence, 48 h; percent of positive-control rescue, neutral wells zero; protection from apoptosis, % (no concentration beside the values); 0.8% of 300,000 active;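 active = Every replicate reaches about 75%, or at least half do and their mean reaches it too, limit read from the data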;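 also: higher means more ATP so stronger rescue from cytokine killing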
SUMO Mot1 rescue: yeast Mot1-301 growth rescue at high temperature, primary screen, SUMOylation pathway inhibitor project, S. cerevisiae, ATP luminescence, 38.5C | S. cerevisiae Mot1-301 growth rescue; percent above DMSO median, 100 means doubled | growth rescue, % at 18.8 µM | 1% of 320,000 active;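 active = every valid replicate shows activation above 250% relative to neutral control wells; inactive = the rest, any valid replicate at or below 250%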
Hits are given with their value; – = inactive; · = no result shown.

SMILES | CSC inhib | WT yeast gro inh | T cruzi inh | Efflux pump mplx | Beta apoptosis | SUMO Mot1 rescue
COc1ccc(-c2c[n+]3c4n2CCCCC4=C(c2ccc(Br)cc2)C3)cc1 | – | – | – | – | 104 | –
Cc1ccc(C)c(N2CCN(C(=O)c3ccccc3Br)CC2)c1 | · | 58 | – | – | – | –
Cc1ccc(OCC(=O)N2CCN(c3nnc(-c4ccccc4)c4ccccc34)CC2)cc1 | – | – | 69.6 | – | – | –
Cc1ccc(-c2nnc(Nc3ccc4c(c3)OCO4)c3ccccc23)cc1S(=O)(=O)NC(C)C | – | – | – | – | – | –
O=C(Nc1nc(-c2ccccn2)cs1)c1ccc(Br)s1 | 97 | 60 | – | – | 85 | –
Cc1ccccc1-c1cccc([C@@H]2C[C@H]3CN(Cc4cccnc4)C(=O)[C@]34CCCN24)c1 | – | – | – | – | – | –
Fc1cccc(Cl)c1CSc1nnc(CNc2ccccc2)o1 | – | – | – | – | – | ·
CCOC(=O)c1cn(-c2nc(-c3ccc(Cl)c(Cl)c3)cs2)c2c(F)c(N3CCOCC3)c(F)cc2c1=O | – | – | – | 1.6 | – | –
S=C(NCc1ccc(Cl)cc1)NC1CCN(Cc2ccccc2)CC1 | – | – | 60 | – | – | –
Nc1c(Cl)ncnc1N/N=C/c1ccc2ccccc2n1 | 102 | – | · | – | 113 | –
Cc1ccc(C[n+]2cccc(-c3ccccc3)c2)c(C)c1 | – | – | 72 | – | 97 | –
COc1ccc([N+](=O)[O-])c(S(=O)(=O)c2ccccc2)n1 | – | · | – | – | 93.9 | –
O=[N+]([O-])c1cccnc1N1CCN(c2ccc(F)cc2)CC1 | – | – | – | – | – | –
O=C(COC(=O)c1nn(-c2ccccc2C(F)(F)F)cc1O)c1ccc(OC(F)F)cc1 | – | · | – | – | – | –
Cc1ccccc1C(=O)Oc1ccccc1N1C(=O)C2CC=CCC2C1=O (stereo unspecified) | – | – | – | – | – | –
COc1ccc(NC(=S)NC2CC3CCC2C3)c(OC)c1 (stereo unspecified) | – | · | – | – | – | –
COC(=O)c1cc(C(=O)Nc2ccc(S(=O)(=O)NC(C)(C)C)cc2)cc([N+](=O)[O-])c1 | – | – | 56 | – | – | –
N#Cc1ccsc1NC(=O)CN1CCN(Cc2ccccc2)CC1 | – | – | – | – | · | –
O=C(Cn1cc(C(F)(F)F)cc(Cl)c1=O)Nc1cc(S(=O)(=O)N2CCOCC2)ccc1Cl | – | – | – | – | – | –
CC(=O)c1cccc(NS(=O)(=O)c2ccc(N/C=C/C(=O)c3ccc(F)cc3)cc2)c1 | – | – | – | – | 112 | –
COc1cc(-c2nc3ccccn3c2NCc2ccccc2)ccc1SC1CCCCC1 | – | · | 61 | – | – | –
O=C(Nc1cccc(S(=O)(=O)N2CCCC2)c1)c1cccc(OC(F)F)c1 | – | · | – | – | – | 353
Cc1nn(C)c(Cl)c1CN1CCN(C2CCCC2)C(CCO)C1 (stereo unspecified) | – | – | – | – | – | –
Cc1cc(S(=O)(=O)N2CCCCCC2)c(Cl)cc1Cl | – | – | – | – | – | –
CCCCCn1c(CN2CCN(c3cccc(Cl)c3)CC2)nc2c1c(=O)n(C)c(=O)n2C | – | · | – | – | – | –
SMILES | CSC inhib | WT yeast gro inh | T cruzi inh | Efflux pump mplx | Beta apoptosis | SUMO Mot1 rescue
O=C(NCCN1CCOCC1)c1ccc(F)cc1 | – | · | – | – | – | –
Cc1ccc(SCC(=O)OCC(=O)NCCC2=CCCCC2)cc1 | – | · | – | – | – | –
CCC1=[N+](C)c2cccc3cccc(c23)N1C | – | 59 | – | – | – | –
Nc1nc(COc2ccc3ccccc3c2)cs1 | – | 75 | – | – | · | –
CSc1cccc(NC(=S)N(Cc2ccccc2)Cc2cccnc2)c1 | – | – | 83 | – | – | –
COC(=O)c1cc(NS(=O)(=O)c2ccc(F)cc2)ccc1N1CCOCC1 | – | · | – | – | – | –
Nc1nonc1-n1nnc(C(=O)N/N=C/c2ccc(Cl)cc2Cl)c1CN1CCCCC1 | · | · | – | – | – | –
CCNc1nc(NC(C)C)nc(N(C#N)CCOc2ccc(Cl)cc2Cl)n1 | – | 80.0 | – | – | · | –
CCOc1cc(S(=O)(=O)Nc2ccc(CC)cc2)ccc1Cl | 123 | – | – | – | – | –
CC(C)CN(C(=O)COC(=O)C(C)N1C(=O)c2ccccc2C1=O)c1c(N)n(Cc2ccccc2)c(=O)[nH]c1=O (stereo unspecified) | – | · | – | – | – | –
COc1ccc2[nH]c(C)c(CCNC(=S)Nc3cccc(C)c3)c2c1 | – | – | – | – | · | –
N#Cc1nc(COc2ccc(-c3ccccc3)cc2)oc1NCCCN1CCOCC1 | · | 77 | – | – | – | –
Cc1cc(C)c(S(=O)(=O)NCC(=O)NCc2ccccn2)c(C)c1 | – | – | – | – | – | –
CCOC(=O)CNC(=O)Cc1ccc(Cl)cc1 | – | · | – | – | – | –
O=C(O)CCCn1cc(NC(=O)COc2ccccc2[N+](=O)[O-])cn1 | – | – | – | – | · | –
COc1ccc(NC(=O)CSc2nnnn2C2CC3C=CC2C3)cc1 (stereo unspecified) | – | · | – | – | – | –
COC(=O)CCC(=O)c1ccn(S(=O)(=O)c2ccccc2)c1 | · | · | – | – | · | –
O=C(/C=C/c1cccc([N+](=O)[O-])c1)c1ccco1 | – | · | – | – | – | –
COc1ccccc1N(C)S(=O)(=O)c1ccc(C(=O)N(C)Cc2ccc(Cl)s2)cc1 | · | · | · | – | – | –
Cc1ccccc1NCc1ccc([N+](=O)[O-])s1 | 93.8 | · | – | – | – | –
CC(OC(=O)CSc1ccc(F)cc1)C(=O)NC1(C#N)CCCCC1 (stereo unspecified) | – | · | – | – | – | –
CC(Oc1ccc(Br)cc1)C(=O)NC1CCN(Cc2ccccc2)CC1 (stereo unspecified) | – | · | 58 | – | – | –
CCCCCCCCCC[n+]1cccc2c3ccccc3ccc21 | · | – | 70 | · | · | ·
CC(=O)NC(CC(=O)OCc1ccc([N+](=O)[O-])cc1)c1ccccc1 (stereo unspecified) | – | · | – | – | – | 497
CCCCCCSc1ccc(-c2nc3ccc(C)cn3c2NC2CCCCC2)cc1 | – | · | – | – | – | –
Cc1cc(NC(=O)c2cccc([N+](=O)[O-])c2)no1 | – | · | – | – | – | –
CCOCCOC(=O)C1=C(C)NC2=C(C(=O)CC(c3cccs3)C2)C1c1ccsc1 (stereo unspecified) | – | – | – | – | – | –
CCN(C(=O)COC(=O)c1ccccc1NC(=O)c1ccco1)C1CCS(=O)(=O)C1 (stereo unspecified) | – | – | – | – | – | 418

Source: PubChem
